Data set [1] is described as follows: Ratio of drug level in brain to plasma in po dosed rat. The format is ADME, organism-based. The settings on record: read-out: BPR.
Data set [2] has as its target Sodium-dependent serotonin transporter (Homo sapiens) (UniProt P31645). Description: Inhibition of serotonin transporter at 10 uM. The essentials:
(§1)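 Counterscreen panel of 60 receptors, enzymes and ion channels; inhibition of binding measured at 10 µM.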

The subject of another data set is GABA transporter. Description: Inhibition of GABA transporter at 10 uM.
Data set [3] in a line: Half life in iv dosed rat. The settings on record: in vivo. The format is ADME, organism-based.
A short description of data set [4]: Inhibition of sodium channel at 10 uM. The essentials:
as §1

The target of data set [5] is 5-hydroxytryptamine receptor 7 (Homo sapiens) (UniProt P34969). Description: Inhibition of 5HT7 receptor at 10 uM. In outline:
as §1

For data set [6], the system named is Rattus norvegicus. Kind of data set: Increase in lean body mass in Sprague-Dawley DIO rat at 10 mg/kg/day, po after 28 days. The format is functional, organism-based. In outline: (§2)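 DIO rats weighing 700–800 g at start, n = 12/group, food and water ad libitum. Compound admixed into low fat diet for 28 days; delivered doses (1, 3 or 10 mg/kg/day) calculated from food consumption. Body composition by DEXA scanning, expressed as percent change from day 0 baseline; average plasma levels taken at the 10 mg/kg/day dose.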

The target of data set [7] is Neuropeptide Y receptor type 5 (Homo sapiens, UniProt Q15761). Description: Displacement of [125]PYY from human chimeric NPY Y5 receptor expressed in CHOK1 cells. The format is cell-based. As to conditions: cho-k1. The essentials: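 Binding to human chimeric Y5 receptor expressed in CHO-K1 cells; Ki values are the average of two determinations.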
Data set [8] deals with Rattus norvegicus. Description: Decrease in adipose mass in po dosed Sprague-Dawley DIO rat after 28 days. The format is functional, organism-based. In outline: as §2
Data set [9] can be described thus: Half life in Beagle dog. The format is ADME, organism-based, Canis lupus familiaris. The settings on record: in vivo.
For data set [10], the target named is 5-hydroxytryptamine receptor 2A (Homo sapiens) (UniProt P28223). Kind of data set: Inhibition of 5HT2A receptor at 10 uM. The essentials: as §1
In data set [11] the test system is Rattus norvegicus. Description: Reduction in food intake in Sprague-Dawley DIO rat at 10 mg/kg/day, po after 28 days relative to control. The format is functional, organism-based. The essentials:
as §2

A short description of data set [12]: Drug level in plasma of Sprague-Dawley DIO rat at 10 mg/kg/day, po after 28 days. The format is ADME, organism-based. The arrangement: route oral. The essentials: as §2
Data set [13] in a line: Inhibition of calcium channel at 10 uM. In outline: as §1
Data set [14] has as its system Rattus norvegicus. Kind of data set: Blockade of D-Trp[34]-NPY-induced food intake in po dosed rat. The format is functional.
In data set [15] the test system is Rattus norvegicus. Kind of data set: Reduction in body weight gain in po dosed Sprague-Dawley DIO rat after 28 days relative to control. The format is functional, organism-based. In outline: as §2

Activity calls are given as the source filed them.

Chain of 5-hydroxytryptamine receptor 2A (Homo sapiens) (P28223 whole entry): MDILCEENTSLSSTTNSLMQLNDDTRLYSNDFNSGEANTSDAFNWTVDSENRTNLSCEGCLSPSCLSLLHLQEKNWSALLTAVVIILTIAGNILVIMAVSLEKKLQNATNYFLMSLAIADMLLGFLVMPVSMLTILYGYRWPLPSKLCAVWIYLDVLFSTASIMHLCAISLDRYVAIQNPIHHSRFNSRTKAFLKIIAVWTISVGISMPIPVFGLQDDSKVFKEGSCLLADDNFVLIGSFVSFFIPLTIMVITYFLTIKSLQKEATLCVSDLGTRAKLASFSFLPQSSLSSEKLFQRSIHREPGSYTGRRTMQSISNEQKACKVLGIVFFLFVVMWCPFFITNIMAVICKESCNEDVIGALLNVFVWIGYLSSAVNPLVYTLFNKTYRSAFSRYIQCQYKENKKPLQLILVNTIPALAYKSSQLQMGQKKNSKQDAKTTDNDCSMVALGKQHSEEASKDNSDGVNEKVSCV
Chain of 5-hydroxytryptamine receptor 7 (Homo sapiens) (P34969 whole entry): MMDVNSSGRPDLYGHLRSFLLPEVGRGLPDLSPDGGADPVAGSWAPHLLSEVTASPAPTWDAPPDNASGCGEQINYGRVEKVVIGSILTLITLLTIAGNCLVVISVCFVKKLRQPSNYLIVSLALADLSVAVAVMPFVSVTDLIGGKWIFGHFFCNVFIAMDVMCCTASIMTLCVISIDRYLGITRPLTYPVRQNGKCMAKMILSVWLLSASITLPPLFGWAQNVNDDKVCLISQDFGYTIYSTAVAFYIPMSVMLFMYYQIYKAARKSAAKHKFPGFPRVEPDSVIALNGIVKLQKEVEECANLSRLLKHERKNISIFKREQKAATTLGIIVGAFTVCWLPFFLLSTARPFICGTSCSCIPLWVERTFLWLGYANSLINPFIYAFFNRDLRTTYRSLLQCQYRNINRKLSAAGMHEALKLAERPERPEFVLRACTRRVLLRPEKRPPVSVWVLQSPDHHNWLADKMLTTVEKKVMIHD
Chain of Neuropeptide Y receptor type 5 (Q15761 whole entry, looked up): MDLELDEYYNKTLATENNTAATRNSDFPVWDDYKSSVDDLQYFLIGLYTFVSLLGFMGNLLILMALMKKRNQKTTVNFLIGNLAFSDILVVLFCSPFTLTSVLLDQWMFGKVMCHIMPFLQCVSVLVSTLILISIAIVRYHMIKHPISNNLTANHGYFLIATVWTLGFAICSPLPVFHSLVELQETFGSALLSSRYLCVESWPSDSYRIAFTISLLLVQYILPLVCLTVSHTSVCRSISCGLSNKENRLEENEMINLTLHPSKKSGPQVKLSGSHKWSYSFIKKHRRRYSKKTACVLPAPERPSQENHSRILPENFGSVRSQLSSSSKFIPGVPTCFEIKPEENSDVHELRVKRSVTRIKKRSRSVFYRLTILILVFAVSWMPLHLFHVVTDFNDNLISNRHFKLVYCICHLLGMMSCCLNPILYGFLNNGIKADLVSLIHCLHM
Chain of Sodium-dependent serotonin transporter (Homo sapiens) (P31645 whole entry, looked up): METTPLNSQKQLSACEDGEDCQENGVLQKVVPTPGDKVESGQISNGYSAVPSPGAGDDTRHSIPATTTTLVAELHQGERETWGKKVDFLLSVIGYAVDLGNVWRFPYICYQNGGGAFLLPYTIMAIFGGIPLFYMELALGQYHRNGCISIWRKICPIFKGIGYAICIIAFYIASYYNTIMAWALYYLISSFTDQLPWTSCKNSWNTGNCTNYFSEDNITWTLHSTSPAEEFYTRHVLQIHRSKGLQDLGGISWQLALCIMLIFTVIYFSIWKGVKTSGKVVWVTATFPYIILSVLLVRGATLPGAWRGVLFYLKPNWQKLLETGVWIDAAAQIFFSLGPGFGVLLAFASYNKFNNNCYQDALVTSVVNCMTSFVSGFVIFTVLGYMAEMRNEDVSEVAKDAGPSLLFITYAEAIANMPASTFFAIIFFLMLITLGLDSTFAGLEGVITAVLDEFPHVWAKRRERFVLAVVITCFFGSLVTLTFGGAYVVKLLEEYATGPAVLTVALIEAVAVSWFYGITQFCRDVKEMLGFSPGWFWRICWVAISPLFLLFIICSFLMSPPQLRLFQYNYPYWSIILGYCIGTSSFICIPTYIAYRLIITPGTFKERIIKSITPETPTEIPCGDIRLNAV

For the compound `CC(=O)N1CCC(N(C)C(=O)N[C@H]2CC[C@H](c3cc(F)cc(F)c3)CC2)CC1`, the Kp in [1] worked out at 0.3. The inhibition in data set [2] is below 10%; in the data set on GABA transporter, below 10%; in data set [4], below 25%; in data set [5] it was below 10%; in [10] it was below 10%; in data set [13], below 25%. The half-life in [3] is 1.4 h; in [9], 24 h. Besides, in the data set on Rattus norvegicus [6], the result was Active. In data set [7], this compound showed a Ki of 1.8 nM. In addition, the Activity entry with Rattus norvegicus [8], in the data set on Rattus norvegicus [11] and in the data set with Rattus norvegicus [15] was “Dose-dependent effect” in each case. The compound also yielded a concentration at 672 h in data set [12] of 13 µM. The compound further registered an ED50 in the data set on Rattus norvegicus [14] of 2.3 mg/kg.

By inhibition is commonly meant the share of the control response that was lost under treatment. Broadly, the half-life is the time needed for the level to fall by half in the phase considered. A word on the Ki: it is the equilibrium dissociation constant of an inhibitor or competing ligand from its target. A high value points to lower affinity. Broadly, the ED50 is the dose at which the effect has come halfway, by size or by number of responders. High values mean a need for a large dose, low ones an effect at a small dose.
